Data reported in ChEMBL document CHEMBL4396878, “Mechanisms of Specific versus Nonspecific Interactions of Aggregation-Prone Inhibitors and Attenuators” (J Med Chem, 2019).
Active and inactive are the calls of the source. The rule behind the calls is not given here.

How the values were obtained:
[1] = Aggregation property of the compound in NMR buffer assessed as diameter of aggregate at 500 uM by dynamic light scattering analysis; assay type: physicochemical
Method in brief: (§1)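 Dynamic light scattering in NMR buffer, samples filtered through 0.22 μm and centrifuged 5 min at 13 500 rpm before measurement. Autocorrelation accumulated 150 s at a 173° scattering angle, in replicates of 3–5, with water viscosity used in analysis; intensity or volume size distributions reported.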

[2] = target: T1, Rap guanine nucleotide exchange factor 3 (Homo sapiens) (UniProt O95398); test: Binding affinity to human EPAC1 cAMP binding domain (149 to 318 residues) at 100 uM in presence of triton X-100 by [15N-1H]HSQC spectroscopic analysis
T1 sequence (whole entry): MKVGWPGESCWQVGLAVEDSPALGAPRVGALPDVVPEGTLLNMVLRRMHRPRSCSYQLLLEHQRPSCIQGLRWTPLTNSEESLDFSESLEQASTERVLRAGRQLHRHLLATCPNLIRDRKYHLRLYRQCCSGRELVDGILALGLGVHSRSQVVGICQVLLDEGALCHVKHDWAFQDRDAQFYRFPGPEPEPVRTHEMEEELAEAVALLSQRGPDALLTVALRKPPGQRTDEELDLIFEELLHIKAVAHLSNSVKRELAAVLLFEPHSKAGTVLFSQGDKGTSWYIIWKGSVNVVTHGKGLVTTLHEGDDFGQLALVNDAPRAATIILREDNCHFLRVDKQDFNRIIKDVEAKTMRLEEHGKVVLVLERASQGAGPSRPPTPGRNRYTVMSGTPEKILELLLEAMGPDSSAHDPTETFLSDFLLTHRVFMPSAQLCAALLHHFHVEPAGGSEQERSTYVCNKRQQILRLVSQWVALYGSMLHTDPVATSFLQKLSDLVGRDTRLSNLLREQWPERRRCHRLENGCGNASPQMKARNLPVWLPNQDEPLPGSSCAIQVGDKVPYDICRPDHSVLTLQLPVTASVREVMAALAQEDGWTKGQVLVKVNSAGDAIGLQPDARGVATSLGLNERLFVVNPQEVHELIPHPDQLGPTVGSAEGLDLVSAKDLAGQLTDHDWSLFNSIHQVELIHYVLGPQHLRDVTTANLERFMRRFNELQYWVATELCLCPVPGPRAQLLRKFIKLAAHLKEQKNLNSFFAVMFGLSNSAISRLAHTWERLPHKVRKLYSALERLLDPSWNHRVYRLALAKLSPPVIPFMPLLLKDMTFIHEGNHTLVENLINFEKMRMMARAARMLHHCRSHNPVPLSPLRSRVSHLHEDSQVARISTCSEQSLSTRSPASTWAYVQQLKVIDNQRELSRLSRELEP

[3] = Binding affinity to Triton-X 100 assessed as aggregate formation at 1:2 ratio of Triton-X 100 to compound by dynamic light scattering analysis; method in brief: as §1
[4] = Binding affinity to Triton-X 100 assessed as intra-molecular cross relaxation at 100 uM by NOESY spectra analysis
Method in brief: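 2D NOESY and ROESY of 100 μM ESI with 0.025% Triton X-100 or 500 μM ESI with 0.05% Triton X-100; 2K × 512 complex points, 12 ppm spectral width centred at 4.7 ppm, intra- and intermolecular cross-peaks mapped.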

[5] = Binding affinity to Triton-X 100 assessed as inter-molecular saturation transfer at 100 uM at 6.61 ppm by STD spectra analysis
Method in brief: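 STD NMR, saturation by a train of 40 Gaussian pulses of 50 ms each; selective on-resonance irradiation at the stated ppm (TX at 7.48 ppm), off-resonance at 30 ppm, interleaved and subtracted by phase cycling. 32K points, 16 ppm width centred at 4.7 ppm, 256 scans, 16 dummy scans, 0.1 s recycle delay (~15 min); 3 Hz exponential line broadening.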

[6] = target: T1, Rap guanine nucleotide exchange factor 3 (Homo sapiens); test: Binding affinity to human EPAC1 cAMP binding domain (149 to 318 residues) assessed as intensity loss using aggregate form of compound by [15N-1H]HSQC spectroscopic analysis
[7] = target: T1, Rap guanine nucleotide exchange factor 3 (Homo sapiens); test: Binding affinity to human EPAC1 cAMP binding domain (149 to 318 residues) assessed as change in chemical shift at 50 to 250 uM using aggregate form of compound by [15N-1H]HSQC spectroscopic analysis
[8] = target: T2, Rap guanine nucleotide exchange factor 3 (Homo sapiens, UniProt O95398); test: Inhibition of 8-NBD-cAMP binding to human EPAC1 cAMP binding domain (149 to 318 residues) by fluorescence assay
T2 sequence (O95398 whole entry): T1 sequence (whole entry)

[9] = Reversible binding affinity to Triton-X 100 at dilution from 100 uM by 1H-NMR spectra analysis
[10] = Binding affinity to Triton-X 100 assessed as line broadening at 100 uM by 1H-NMR spectra analysis
[11] = target: T1, Rap guanine nucleotide exchange factor 3 (Homo sapiens); test: Binding affinity to human EPAC1 cAMP binding domain (149 to 318 residues) assessed as peak size at 50 to 200 uM by dynamic light scattering analysis; method in brief: as §1
[12] = target: T1, Rap guanine nucleotide exchange factor 3 (Homo sapiens); test: Binding affinity to human EPAC1 cAMP binding domain (149 to 318 residues) assessed as peak size at 50 to 200 uM using aggregate form of compound by dynamic light scattering analysis; method in brief: as §1
[13] = Binding affinity to Triton-X 100 assessed as change in chemical shift at 100 uM by 1H-NMR spectra analysis
[14] = Binding affinity to Triton-X 100 assessed as change in chemical shift for aggregate formation at 100 to 300 uM by 1H-NMR analysis
[15] = Binding affinity to Triton-X 100 assessed as line broadening at 100 to 300 uM by 1H-NMR analysis
Albumin = Albumin (Homo sapiens, UniProt P02768); test: Displacement of dansylated arginine from human serum albumin by fluorescence assay; conditions: read-out: Kd(app)
Albumin, sequence (P02768 whole entry): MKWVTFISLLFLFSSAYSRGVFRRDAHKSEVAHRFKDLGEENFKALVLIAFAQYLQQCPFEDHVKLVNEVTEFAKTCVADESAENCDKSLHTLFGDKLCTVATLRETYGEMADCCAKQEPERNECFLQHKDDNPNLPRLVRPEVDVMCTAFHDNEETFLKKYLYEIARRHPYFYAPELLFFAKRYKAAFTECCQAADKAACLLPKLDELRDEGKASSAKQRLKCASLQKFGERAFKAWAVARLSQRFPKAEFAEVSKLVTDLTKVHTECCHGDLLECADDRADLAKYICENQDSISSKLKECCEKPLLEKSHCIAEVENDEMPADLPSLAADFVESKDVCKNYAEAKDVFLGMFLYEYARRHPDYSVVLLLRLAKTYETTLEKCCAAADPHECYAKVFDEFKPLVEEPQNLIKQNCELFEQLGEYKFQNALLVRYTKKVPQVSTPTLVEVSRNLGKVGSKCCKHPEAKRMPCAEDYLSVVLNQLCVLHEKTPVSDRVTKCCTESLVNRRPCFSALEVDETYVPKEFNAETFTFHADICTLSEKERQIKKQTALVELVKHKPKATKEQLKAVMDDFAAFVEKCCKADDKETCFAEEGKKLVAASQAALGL
Method in brief: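 Competition of ligand against 100 μM dansyl-arginine (Sudlow site 1, 1:1 stoichiometry) bound to 2.5 μM HSA. Excitation 370 nm, emission 460 nm. Apparent Kd fitted by Wang's method using least squares, assuming no other ligand sites on HSA, so treated as a maximum apparent value.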

[16] = target: T1, Rap guanine nucleotide exchange factor 3 (Homo sapiens); test: Binding affinity to human EPAC1 cAMP binding domain (149 to 318 residues) assessed as increase in peak intensity at 100 uM in presence of human serum albumin by [15N-1H]HSQC spectroscopic analysis relative to control
[17] = target: T1, Rap guanine nucleotide exchange factor 3 (Homo sapiens); test: Binding affinity to human EPAC1 cAMP binding domain (149 to 318 residues) assessed as change in chemical shift at 100 uM in presence of human serum albumin by [15N-1H]HSQC spectroscopic analysis relative to compound alone
[18] = target: T2, Rap guanine nucleotide exchange factor 3; test: Binding affinity to human EPAC1 cAMP binding domain (149 to 318 residues) using monomeric form of compound by [15N-1H]HSQC spectroscopic analysis

Activity [1]: 250 nm
Activity [2]: Active
Activity [3]: Active
Activity [5]: Active
Activity [6]: Active
Activity [7]: Active
Kd [8]: 20 µM
Activity [9]: Active
Activity [10]: Active
Activity [11]: < 5 nm
Activity [12]: 250 nm
Activity [13]: Active
Activity [14]: Active
Activity [15]: Active
Kd (Albumin): 0.23 µM
Activity [16]: 44%
Activity [17]: < 30%
Kd [18]: 20 µM
Structure (SMILES): CC(C)(C)c1cc(C(=O)/C(C#N)=N/Nc2cccc(Cl)c2)no1
Activity [4]: Active
